TROY signal inh – inhibitors of TROY-driven NF-kB signaling, primary screen, Q293 LMP1-TROYcd cells, NF-kB luciferase, uHTS; Q293 LMP1-TROYcd NF-kB luciferase reporter, 4 h; inhibition, % at 10 µM; 0.98% of 360,000 active;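 active = compounds whose plate-normalised and pattern-corrected inhibition of the luciferase reporter signal at the single screening dose is 50% or more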
Xi reactivation – activators of inactive X chromosome reactivation, primary screen, imaging, XiGFP fibroblasts, GFP high-content imaging, set 2; XiGFP mouse fibroblasts, % GFP-positive cells imaging, 3 d; cells co-treated with 5-aza-dC sensitizer; scaled so ellipticine positive control = 100%; activation, % at 7.58 µM; 0.055% of 360,000 active;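 active = mean normalized replicate activation at least 10% and every replicate at or above 10%; inconclusive = only one of the two criteria met; inactive = mean below 10% and not all replicates reach 10%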;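 note: 0% = median of on-plate neutral control wells and 100% = ellipticine 6 µM median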
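material = 68-5-11 XiGFP fibroblast line | medium = DMEM plus 5-aza-dC sensitizer | schedule = 3 days compound exposure | benchmarks = positive control ellipticine, 6 µM final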
TWEAK-Fn14 inh – inhibitors of TWEAK-Fn14 signaling, primary screen, luciferase reporter cells, uHTS | TWEAK-stimulated Fn14 reporter cells, luciferase luminescence, 8 h | 2% of 360,000 active | inhibition, % at 10 µM; in the data active = inhibition above about 50%
EWS-Fli block – EWS/Fli-driven NR0B1 reporter inhibitors, primary screen, A673 cells, NR0B1 luciferase, luminescence, MLPCN library; viability-normalised; inhibition, % at 12.6 µM; 0.67% of 350,000 active;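 active = mean inhibition of at least 50% after viability correction, with every replicate also passing that limit; inconclusive = mean reaches 50% but only one of two replicates passes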;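 note: firefly luciferase signal divided by Alamar Blue viability fluorescence both relative to DMSO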
LGR2 inh – inhibitors of bursicon-induced LGR2 CRE-luciferase signal, primary screen, cell-based, HEK293, CRE-luciferase reporter, bursicon stimulation; Drosophila bursicon receptor LGR2 (rickets); bursicon-stimulated, 4 h; inhibition, % at 9.99 µM; 0.35% of 380,000 active; AID 720647, 2013;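 active = drop in luminescence signal, shown as inhibition above about 50% in the replicate tests, limit read from the data, passing the limit was not always enough; inconclusive = probably only some replicates passing the limit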;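 note: agonist challenge used bursicon conditioned medium at about half maximal strength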
FN deposition inh – inhibitors of fibronectin matrix deposition, primary screen, AH1F cells, Alexa488-fibronectin fluorescence, plate reader. AH1F fibroblasts, overnight. inhibition, % at 12.6 µM. 0.086% of 350,000 active;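 active = mean inhibition across replicates of 30% or more, regardless of how many single replicates reach that level; inconclusive = mean under 30% yet at least half of replicates reach 30%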;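 note: positive control wells lacked labelled fibronectin entirely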
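Material: AH1F fibroblast monolayer depositing Alexa488-labelled fibronectin into matrix | Input: 10000 AH1F cells/well | Medium: DMEM plus 2% serum, read in PBS | Reagent: Alexa488-fibronectin, 24 nM final in well | Compound dosing: One dose per compound, pinned | Schedule: 1 h adhesion, overnight exposure | Measured by: Fluorescence at 485 nm excitation, 525 nm emission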
Active calls of the source: *; ? = inconclusive; . = no result shown. Rows were chosen to be rich in hits. Some 2.3% of all compounds tested hit in one or more screens of this group.

SMILES | TROY signal inh | Xi reactivation | TWEAK-Fn14 inh | EWS-Fli block | LGR2 inh | FN deposition inh
COc1cc(/C=N/NC(=O)c2ccc(COc3cc(C)ccc3C(C)C)cc2)cc(OC)c1O | 9 | 0 | 33 | . | -40 | -4
CC(C)(C)NS(=O)(=O)c1cc(C(=O)Nc2sccc2C#N)ccc1Cl | 40 | 0 | 52* | . | 22 | -1
O=C(C1CCC1)N1CC2(C1)[C@H](c1ccccc1)[C@@H](CO)N2Cc1cncnc1 | . | 0 | . | -4 | -16 | 3
N#Cc1c2ccc(O)cc2n2ccccc12 | 6 | 0 | 56* | -31 | 23 | -20
CS(=O)(=O)Nc1ccc2c(c1)[C@@H]1C[C@H](CC(=O)NCc3ccc(-c4ccccc4)cc3)O[C@@H](CO)[C@@H]1O2 | . | 0 | . | 26 | 14 | 6
CCc1nn2cc(C(=O)c3cc(Cl)ccc3O)cnc2c1-c1ccc(F)cc1 | 65* | 0 | 64* | 7 | 43 | 3
C[C@@H]1C/C=C\C[C@@H](c2ccc3c(c2)OCO3)NC(=O)[C@@H](c2ccccc2)CC(=O)N1 | . | 0 | . | . | . | -4
COc1cc(S(=O)(=O)NCc2cccnc2)c(OC)cc1Br | 50* | . | 9 | . | . | 6
CN(C)CCCNC(=O)C[C@H]1CC[C@@H]2[C@H](COc3ccc(NC(=O)c4cccc(F)c4)cc3C(=O)N2C)O1 | . | 0 | . | -19 | -15 | 10
CN(C)C(=O)[C@@H]1[C@@H](CO)[C@@H]2Cn3c(ccc(C4=CCCCC4)c3=O)[C@H]1N2Cc1ccccc1 | . | 1 | . | 1 | 9 | .
C[C@@H]1CN([C@H](C)CO)C(=O)c2cc(NC(=O)Nc3ccc(C(F)(F)F)cc3)ccc2O[C@H]1CN(C)S(=O)(=O)c1cccs1 | 33 | -1 | 42 | -6 | 5 | -4
CC(=O)Nc1nc(C)c(-c2csc(Nc3cccc(C(C)=O)c3)n2)s1 | -15 | 0 | 23 | -2 | -2 | 12
Cc1ccccc1-c1ccc(C2[C@H]3CNC[C@@H]2N3S(=O)(=O)c2ccccc2)cc1 (stereo partly specified) | . | 0 | . | -6 | -18 | -2
O=C1CN(S(=O)(=O)Cc2ccccc2)C[C@@H]2[C@@H](c3ccc(C#CC4CC4)cc3)[C@H](CO)N12 | . | 0 | . | 5 | -20 | .
C[C@H](CO)N1C[C@H](C)[C@@H](CN(C)S(=O)(=O)c2cccs2)Oc2ccc(NC(=O)Nc3ccc(C(F)(F)F)cc3)cc2C1=O | 31 | -1 | 60* | -1 | 6 | -3
CCCCCCN1C=CC(=C2C(=O)c3ccccc3C2=O)C=C1 | 82* | 0 | 97* | 79* | 94* | .
Cc1c(C(=O)NCc2ccc3c(c2)OCO3)oc2ccc(S(=O)(=O)N3CCCCC3)cc12 | 16 | . | 59* | . | . | .
CCCCn1c(N)c(S(=O)(=O)c2ccc(C)cc2)c2nc3ccccc3nc21 | 65* | 0 | 52* | 7 | 2 | 8
O=C(C[C@@H]1CC[C@H](NS(=O)(=O)c2ccc(F)cc2)[C@H](CO)O1)N1CCc2ccccc2C1 | . | 1 | . | 4 | 20 | .
COc1ccccc1C#Cc1ccc([C@@H]2[C@@H](C#N)N(C(=O)C3CCCCC3)[C@H]2CO)cc1 | . | 0 | . | 0 | . | -2
CN(C)c1cccc(F)c1C(=O)NC(=O)Nc1ccc(Cl)cc1 | 2 | 1 | 26 | 53* | 1 | 8
COc1cc([C@H]2[C@@H]3CCCC[C@]3(O)CCN2CC(=O)Nc2ccc(C)cc2)ccc1O | 7 | . | 66* | . | . | 14
C[C@@H]1CCCCO[C@H](CN(C)Cc2ccc3c(c2)OCO3)[C@H](C)CN([C@@H](C)CO)C(=O)c2cc(NS(=O)(=O)c3ccc(Cl)cc3)ccc2O1 | . | 0 | . | -10 | 5 | -11
N=c1n(Cc2ccc(Cl)cc2)c2ccccc2n1CC(O)COc1ccccc1 (stereo unspecified) | 6 | 0 | 4 | -15 | 83* | 0
CCCCS(=O)(=O)N1CCCC(C(=O)Nc2ccc(Cl)cn2)C1 (stereo unspecified) | 5 | 0 | 85* | 2 | -3 | 3
SMILES | TROY signal inh | Xi reactivation | TWEAK-Fn14 inh | EWS-Fli block | LGR2 inh | FN deposition inh
CN(C)CC(=O)N1C[C@@H]2N[C@H](C1)C2c1ccc(-c2ccccc2F)cc1 (stereo partly specified) | . | 0 | . | -17 | -10 | -17
COc1ccc(C(=O)/C=C/c2ccccc2)c(OC)c1 | -27 | . | 59* | -82 | 0 | .
O=C(NOCc1ccccc1)c1ccc(Cl)cc1Cl | 42 | 0 | 82* | 50 | 82* | -1
O=C(Nc1cc(F)ccc1F)N1CC(=O)N2[C@@H](CO)[C@H](c3ccc(-c4cccc(F)c4)cc3)[C@@H]2C1 | . | 0 | . | 0 | 17 | .
COc1ccc(OC)c(NC(=O)Nc2ccc(O)c3ccccc23)c1 | 45 | 0 | 90* | -8 | . | 25
O=C(Nc1ccccc1)Nc1cc(Cl)cc(Cl)c1 | 51* | . | 41 | . | . | .
COc1ccc(/C=C2\CCC(C3CCCC3)C2=O)cc1 (stereo unspecified) | 27 | 0 | 49 | -7 | -54 | 14
Cc1ccc(-c2cc(C(=O)N(C)Cc3cnn(C)c3C)c3cc(Br)ccc3n2)cc1 | -26 | 0 | 26 | -15 | 71* | 2
O=C(NCC(c1ccco1)N1CCN(c2ccc(F)cc2)CC1)c1ccc2c(c1)OCO2 (stereo unspecified) | -10 | 0 | 0 | 6 | 14 | -10
O=C(NCCc1ccccc1)c1cccc(N2CCCC2=O)c1 | 62* | . | 83* | . | . | .
C[C@@H]1CN([C@@H](C)CO)C(=O)c2cc(NC(=O)C3CCCCC3)ccc2O[C@@H]1CN(C)CC1CCCCC1 | . | -1 | . | -9 | -3 | 6
O=C(Nc1cccc(Cl)c1)Nc1cc(S(=O)(=O)N2CCCCC2)ccc1Cl | 56* | 0 | 84* | 23 | 34 | -7
Cc1ccc(/C=C/C(=O)NN2CCN(C)CC2)cc1 | -8 | 0 | -18 | . | 0 | .
CNC(=S)N/N=C1\C(=O)c2cccc3cccc1c23 | -62 | . | 97* | . | . | .
COc1ccc2c3c(n(C)c2c1)[C@H](CO)N(Cc1ccccc1F)CC31CN(CC2CC2)C1 | . | 0 | . | . | . | .
COc1cccc2oc3ccc(C#Cc4ccccn4)cc3c(=O)c12 | -7 | 0 | 10 | -62 | 83* | 4
O=C(C[C@@H]1CC[C@@H](NC(=O)c2cnccn2)[C@H](CO)O1)NCc1ccccc1F | . | -1 | . | -13 | -14 | 1
Cc1sc(NC(=O)c2ccco2)c(C(c2ccncc2)N2CCOCC2)c1C (stereo unspecified) | 0 | . | -22 | . | . | -3
COc1ccc(C(=O)/C(=C\c2ccco2)N2C=CC=CC2=C(C#N)C#N)cc1 | -9 | . | 11 | . | . | .
CC(=O)CSc1nnc(-c2ccc3c(c2)OCO3)o1 | 31 | . | 58* | . | . | -6
C[C@@H]1CN([C@@H](C)CO)C(=O)c2cc(NC(=O)Cc3ccccc3)ccc2O[C@@H](C)CCCCO[C@@H]1CN(C)Cc1ccc2c(c1)OCO2 | . | 0 | . | 5 | -9 | .
